Measurements taken from ChEMBL document CHEMBL1142571, “Antiprotozoal compounds from Psorothamnus polydenius” (J Nat Prod, 2005).
In brackets after ≈: the same amount, converted by molar mass.

Tests used:
[1] = tested on: Leishmania mexicana; test: Antileishmanial activity against Leishmania mexicana MNYC/BZ/62/M379 infected in C57BL/6 mouse peritoneal macrophages assessed as reduction in infection at 3.1 ug/ml after 72 hrs relative to control; type: functional; parameters: scale not given: the % may be the effect or the level left
Summary of the method: (§1)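 Mouse peritoneal macrophages were infected with promastigotes in supplemented DMEM on chamber slides for 24 h at 33 °C under 5% CO2. They were washed with HBSS and given serial drug dilutions for 72 h. Cells were then methanol-fixed and stained with 0.04% Giemsa for 35 min. At least 200 cells per sample were counted under oil immersion, and the value is the % decrease in infected macrophages versus untreated wells.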

[2] = tested on: Leishmania donovani; test: Antileishmanial activity against Leishmania donovani MHOM/SD/62/1S-CL2D axenic amastigotes after 3 days by tetrazolium dye method; type: functional, organism-based; settings: 72 h
Summary of the method: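 L. donovani amastigote-like parasites grown axenically were exposed to compounds for three days. Viability was read with the tetrazolium-based CellTiter reagent.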

[3] = tested on: Leishmania mexicana; test: Antileishmanial activity against Leishmania mexicana MNYC/BZ/62/M379 infected in C57BL/6 mouse peritoneal macrophages assessed as reduction in infection at 6.3 ug/ml after 72 hrs relative to control; type: functional; parameters: scale not given: the % may be the effect or the level left; summary of the method: as §1
[4] = Selectivity for Leishmania donovani MHOM/SD/62/1S-CL2D axenic amastigotes over african green monkey Vero cells
[5] = tested on: Leishmania mexicana; test: Antileishmanial activity against Leishmania mexicana MNYC/BZ/62/M379 infected in C57BL/6 mouse peritoneal macrophages assessed as reduction in infection at 12.5 ug/ml after 72 hrs relative to control; type: functional; parameters: scale not given: the % may be the effect or the level left; summary of the method: as §1
[6] = tested on: Trypanosoma brucei brucei; test: Antitrypanosomal activity against blood stream-form of Trypanosoma brucei brucei MITat1.2 after 72 hrs by MTT assay; type: functional, organism-based
Summary of the method: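 Late-log bloodstream-form T. b. brucei in HMI-9 were incubated with or without compound for 72 h at 37 °C under 5% CO2. MTT (25 µL of a 5 mg/mL stock) was added for 2 h, then 10% SDS in 50% aqueous DMF for 3-4 h. OD was read at 570 nm, and IC50 is 50% growth inhibition versus untreated control.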

[7] = tested on: Vero; test: Cytotoxicity against african green monkey Vero cells after 72 hrs by cell-titer assay; type: cell-based; settings: Chlorocebus sabaeus
Summary of the method: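 Vero cells (1000/well) in Eagle's MEM with Earle's salts, penicillin/streptomycin and 10% FBS were seeded with serial compound dilutions for 72 h at 37 °C under 5% CO2. CellTiter reagent was then added for 12-14 h, and absorbance was read at 490 nm.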

[8] = tested on: J774.A1; test: Cytotoxicity against mouse J774A1 cells after 72 hrs by cell-titer assay; type: cell-based; settings: J774.A1, 72 h
Summary of the method: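 J774 A.1 macrophages (5000/well) in DMEM with penicillin/streptomycin and 10% FBS were seeded with serial compound dilutions for 72 h at 37 °C under 5% CO2. Viability was read by CellTiter, with 12-14 h color development and absorbance at 490 nm.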

[9] = tested on: Leishmania mexicana; test: Antileishmanial activity against Leishmania mexicana MNYC/BZ/62/M379 infected in C57BL/6 mouse peritoneal macrophages assessed as reduction in infection at 0.014 ug/ml after 72 hrs relative to control; type: functional; parameters: scale not given: the % may be the effect or the level left; summary of the method: as §1
[10] = tested on: Leishmania mexicana; test: Antileishmanial activity against Leishmania mexicana MNYC/BZ/62/M379 infected in C57BL/6 mouse peritoneal macrophages assessed as reduction in infection at 0.029 ug/ml after 72 hrs relative to control; type: functional; parameters: scale not given: the % may be the effect or the level left; summary of the method: as §1
[11] = tested on: Leishmania mexicana; test: Antileishmanial activity against Leishmania mexicana MNYC/BZ/62/M379 infected in C57BL/6 mouse peritoneal macrophages assessed as reduction in infection at 0.116 ug/ml after 72 hrs relative to control; type: functional; parameters: scale not given: the % may be the effect or the level left; summary of the method: as §1
[12] = tested on: Leishmania mexicana; test: Antileishmanial activity against Leishmania mexicana MNYC/BZ/62/M379 infected in C57BL/6 mouse peritoneal macrophages assessed as reduction in infection at 25 ug/ml after 72 hrs relative to control; type: functional; parameters: scale not given: the % may be the effect or the level left; summary of the method: as §1
[13] = tested on: Leishmania mexicana; test: Antileishmanial activity against Leishmania mexicana MNYC/BZ/62/M379 infected in C57BL/6 mouse peritoneal macrophages assessed as reduction in infection at 50 ug/ml after 72 hrs relative to control; type: functional; parameters: scale not given: the % may be the effect or the level left; summary of the method: as §1

Row | Compound | Activity [1] | IC50 [2] | Activity [3] | Ratio IC50 [4] | Activity [5] | IC50 [6] | IC50 [7] | IC50 [8] | Activity [9] | Activity [10] | Activity [11] | Activity [12] | Activity [13]
1 | COc1c(C)c(O)c(C)c(O)c1C(=O)/C=C/c1ccccc1 | 28% | 5 µg/mL (≈ 16.8 µM) | 61% | 2.6 | 96% | 6.3 µg/mL (≈ 21.1 µM) | 12.9 µg/mL (≈ 43.2 µM) | 7.7 µg/mL (≈ 25.8 µM) |  |  |  |  | 
2 | COc1c(C)c(O)c(C)c(O)c1C(=O)/C=C/c1ccccc1O | 6% | 7.5 µg/mL (≈ 23.9 µM) | 34% | 1.8 | 96% | 6.8 µg/mL (≈ 21.6 µM) | 13.3 µg/mL (≈ 42.3 µM) | 9.3 µg/mL (≈ 29.6 µM) |  |  |  |  | 
3 | C[C@@H]1[C@H](O)[C@@H](C)/C=C/C=C/C=C/C=C/C=C/C=C/C=C/[C@H](O[C@@H]2O[C@H](C)[C@@H](O)[C@H](N)[C@@H]2O)C[C@@H]2O[C@](O)(C[C@@H](O)C[C@@H](O)[C@H](O)CC[C@@H](O)C[C@@H](O)CC(=O)O[C@H]1C)C[C@H](O)[C@H]2C(=O)O [AMPHOTERICIN B] |  |  |  |  |  |  |  |  | 59% | 85% | 95% |  | 
4 | COC1=C(C)C(=O)C(C)(C)C(=O)/C1=C1\C=Cc2ccccc2O1 [DALRUBONE] |  | 7.5 µg/mL (≈ 24.2 µM) | 1% | 5.9 | 41% | 21.6 µg/mL (≈ 69.6 µM) | 44.5 µg/mL (≈ 143 µM) | 30.1 µg/mL (≈ 97 µM) |  |  |  | 97% | 
5 | Cc1c(O)c(C)c2c(c1O)C(=O)C[C@@H](c1ccccc1)O2 [DEMETHOXYMATTEUCINOL] |  | > 100 µg/mL |  |  |  | 28.9 µg/mL (≈ 102 µM) | > 50 µg/mL | > 50 µg/mL |  |  |  |  | 
6 | O=C1C[C@@H](c2ccc(O)c(O)c2)Oc2cc(O)cc(O)c21 [ERIODICTYOL] |  | 25 µg/mL (≈ 86.7 µM) |  |  | 30% | 25 µg/mL (≈ 86.7 µM) | 36.5 µg/mL (≈ 127 µM) | 32.8 µg/mL (≈ 114 µM) |  |  |  | 55% | 76%
7 | N=C(N)c1ccc(OCCCCCOc2ccc(C(=N)N)cc2)cc1 [PENTAMIDINE] |  | 1.4 µg/mL (≈ 4.11 µM) |  |  |  | 0.007 µg/mL (≈ 0.0206 µM) | > 50 µg/mL | 12.9 µg/mL (≈ 37.9 µM) |  |  |  |  | 
8 | Cc1ccc(C(=O)Nc2ccc(S(=O)(=O)O)c3cc(S(=O)(=O)O)cc(S(=O)(=O)O)c23)cc1NC(=O)c1cccc(NC(=O)Nc2cccc(C(=O)Nc3cc(C(=O)Nc4ccc(S(=O)(=O)O)c5cc(S(=O)(=O)O)cc(S(=O)(=O)O)c45)ccc3C)c2)c1 [SURAMIN] |  |  |  |  |  | 0.193 µg/mL (≈ 0.149 µM) |  |  |  |  |  |  | 
